Measurements from PMC2933425 (Journal of medicinal chemistry, 2010).
Read-outs that look alike come from different tables or passages of the source. Marks after values point to notes of the source that are not given here.

How the values were obtained:
[1] = Photophysical measurements; type: physicochemical; conditions: for Qy(0,0) absorption fwhm / Qy(0,0) absorption λ / Qy(0,0) fluorescence fwhm / Qy(0,0) fluorescence λ: aerated methanol; for Θ f (fluorescence quantum yield) / τS (lifetime of the lowest singlet excited state): Ar-purged methanol; for τS (lifetime of the lowest singlet excited state): fluorescence detection; for Φisc (triplet-excited-state quantum yield, measured directly): Ar-purged solutions; for kic (rate constant for internal conversion of the lowest singlet excited state to the ground state): printed as (x ns)^−1, from Φisc, Φf and τS
HeLa cells [2] = test: Cellular uptake into HeLa cells; type: cell-based, human; conditions: 24 h, highest concentration (20.5 μM)
Outline: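 HeLa cells in RPMI with 10% heat-inactivated FBS, seeded at 5000/well and grown 24 h, then exposed 24 h to test compound diluted in complete medium. Cells rinsed with warm PBS, lysed in SOLVABLE 2 h at 37 °C. Lysate fluorescence read at ex 402/em 730 nm against per-compound calibration curves in SOLVABLE. Protein by BCA with BSA standards. Expressed as nmol per mg protein; three experiments.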

[3] = system: HeLa human cervical cancer cells; test: In vitro PDT toxicity on HeLa cells after illumination; type: cell-based; conditions: for LD50: 24 h; for phototoxicity per unit uptake (in words) / incubation period needed to exert PDT toxicity (time-course) / LD50 (least active compounds): HeLa; for phototoxicity per unit uptake (in words): normalized to the same uptake level; for incubation period needed to exert PDT toxicity (time-course): 0.5 μM, various incubation times, 10 J/cm^2 of 732 nm light; for LD50 (least active compounds): 10 J/cm^2 of 732 nm laser
HeLa cells [4] = type: cell-based, human; conditions: 1 μM bacteriochlorin, 24 h
Outline: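 HeLa cells in 35 mm dishes, attached overnight, then given 1 μM test compound in complete medium for 24 h. After a PBS wash, 5 μg/mL LysoTracker green DND-26, MitoTracker green FM or ER-Tracker green was added for 30 min at 37 °C. Cells were washed again and imaged 5–10 min later by confocal microscopy: 488 nm argon excitation, probe emission 515 ± 10 nm, compound emission >580 nm, 63× water lens. Red/green overlays scored for overlap.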

[5] = system: HeLa human cervical cancer cells; test: Dark toxicity on HeLa cells; conditions: no light, at 10 μM
[6] = system: HeLa human cervical cancer cells; conditions: 24 h, 10 μM
[7] = cited from earlier work
[8] = Ar-purged 2-methyltetrahydrofuran
[9] = freeze–pump–thaw degassed methanol

Compound	Qy(0,0) absorption fwhm [1] [nm]	Qy(0,0) absorption λ [1] [nm]	uptake level (in words) (HeLa cells [2])	LD50 [3] [nM]	τT (lifetime of the lowest triplet excited state) [1, 8] [μs]	Θ f (fluorescence quantum yield) [1]	τS (lifetime of the lowest singlet excited state) [1] [ns]	Qy(0,0) fluorescence fwhm [1] [nm]	Qy(0,0) fluorescence λ [1] [nm]	phototoxicity per unit uptake (in words) [3]	also measured
CC1(C)Cc2cc3ccc(cc4nc(cc5ccc(cc1n2)[nH]5)CC4(C)C)[nH]3 [8,8,18,18-tetramethylbacteriochlorin, reference compound]											Φf of fluorescence standard ([1]; Ar-purged toluene, Soret and Qx excitation): 0.125
COCCOCCOCCOCCNCc1cc(CNCCOCCOCCOCCOC)cc(-c2c3nc(cc4[nH]c(cc4-c4ccc(C)cc4)c(OC)c4nc(cc5[nH]c2cc5-c2ccc(C)cc2)C(C)(C)C4)C(C)(C)C3)c1 [Compound 1]	21	732	Low to intermediate uptake	500							
CC1(C)Cc2cc3[nH]c(cc4nc(cc5[nH]c(cc1n2)cc5-c1cc(OCCO)cc(OCCO)c1)CC4(C)C)cc3-c1cc(OCCO)cc(OCCO)c1 [Compound 3]	19	732			159	0.15	3.0	24	738	high values	
CC1(C)Cc2cc3[nH]c(cc4nc(cc5[nH]c(cc1n2)cc5-c1cc(O)cc(O)c1)CC4(C)C)cc3-c1cc(O)cc(O)c1 [Compound 4]	21	732			190	0.12	3.7	26	737	high values	overlap with endoplasmic reticulum probe (ER-Tracker) (HeLa cells [4]): high degree of localization; Φisc (triplet-excited-state quantum yield, measured directly) [1]: 0.41; kic (rate constant for internal conversion of the lowest singlet excited state to the ground state) [1]: 7.7 (ns)^−1; incubation period needed to exert PDT toxicity (time-course) [3]: most rapid toxicity
CC1(C)Cc2cc3[nH]c(cc4nc(cc5[nH]c(cc1n2)cc5C#CC[N+](C)(C)C)CC4(C)C)cc3C#CC[N+](C)(C)C.[Cl-].[Cl-] [Compound 5]	16	749	Intermediate uptake levels			0.11	3.8	22	754	much lower values	τT (lifetime of the lowest triplet excited state) [1, 9]: 104 ^k μs; dark toxicity level [5]: ~50%; LD50 (least active compounds) [3]: > 1 µM
CC1(C)Cc2cc3[nH]c(cc4nc(cc5[nH]c(cc1n2)cc5CN(CCO)CCO)CC4(C)C)cc3CN(CCO)CCO [Compound 6]	18	718	Intermediate uptake levels		190	0.095	3.8	23	724	high values	overlap with endoplasmic reticulum probe (ER-Tracker) (HeLa cells [4]): good overlap; dark toxicity level [6]: ~50%
CC1(C)Cc2cc3[nH]c(cc4nc(cc5[nH]c(cc1n2)cc5C(=O)O)CC4(C)C)cc3C(=O)O [Compound 7]	26	734	lowest uptake	4000	70	0.077	3.7	19	742		LD50 (least active compounds) [3]: > 1 µM
CC1(C)Cc2cc3[nH]c(cc4nc(cc5[nH]c(cc1n2)cc5C(=O)NCCN)CC4(C)C)cc3C(=O)NCCN [Compound 8]	23	742	Intermediate uptake levels	3000		0.13	4.0	25	750	much lower values	overlap with endoplasmic reticulum probe (ER-Tracker) (HeLa cells [4]): hardly any overlap; τT (lifetime of the lowest triplet excited state) [1, 9]: 77 ^k μs; incubation period needed to exert PDT toxicity (time-course) [3]: longest incubation times; LD50 (least active compounds) [3]: > 1 µM
CC1(C)Cc2cc3[nH]c(cc4nc(cc5[nH]c(cc1n2)cc5C(=O)N(CCN)CCN)CC4(C)C)cc3C(=O)N(CCN)CCN [Compound 9]	19	729	low uptake	800		0.12	3.5	24	735	much lower values	Φisc (triplet-excited-state quantum yield, measured directly) [1]: 0.57; τT (lifetime of the lowest triplet excited state) ([1]; freeze–pump–thaw degassed ethanol): 54 ^l μs; kic (rate constant for internal conversion of the lowest singlet excited state to the ground state) [1]: 11.4 (ns)^−1
CC1(C)Cc2cc3[nH]c(cc4nc(cc5[nH]c(cc1n2)cc5C(=O)N1CC[N+](C)(C)CC1)CC4(C)C)cc3C(=O)N1CC[N+](C)(C)CC1.[Cl-].[Cl-] [Compound 10]	21	731	low uptake			0.12	3.8	28	740	much lower values	τT (lifetime of the lowest triplet excited state) [1, 9]: 100 ^k μs
CC1(C)Cc2cc3[nH]c(cc4nc(cc5[nH]c(cc1n2)cc5C(=O)/C=C/c1cc(O)cc(O)c1)CC4(C)C)cc3C(=O)/C=C/c1cc(O)cc(O)c1 [Compound 11]	35	781	low uptake	200	78	0.021	3.4	40	800		
COCCN(CCOC)C(=O)c1cc2cc3nc(cc4[nH]c(cc5nc(cc1[nH]2)CC5(C)C)cc4C(=O)N(CCOC)CCOC)CC3(C)C [Compound 12]	20	727	highest uptake		105	0.10	3.3	27	733	high values	
CC[C@H]1c2cc3[nH]c4c(c3C)C(=O)[C@H](C(=O)OC)c4c3nc(cc4[nH]c(cc(n2)[C@@H]1C)c(C(C)=O)c4C)[C@@H](C)[C@@H]3CCC(=O)OC/C=C(\C)CCC[C@H](C)CCC[C@H](C)CCCC(C)C [bacteriopheophytin a]											yield of the lowest triplet excited state [7]: 0.54
C1=Cc2nc1c(-c1ccccc1)c1nc(c(-c3ccccc3)c3ccc([nH]3)c(-c3ccccc3)c3ccc([nH]3)c2-c2ccccc2)C=C1 [free base tetraphenylporphyrin, tetraphenylporphyrin]											Φf of fluorescence standard ([7]; in toluene ref 33): 0.090
